Measurements published in article PMC7993274 (Clinical and Translational Science, 2020).

Assays:
[1] = Treatment-emergent adverse events, MAD period and b.i.d. cohort; type: in vivo, human
Outline: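 Double-blind, placebo-controlled study in healthy men and nonchildbearing women aged 18–55 y. The SAD period gave one fasted oral dose; the MAD period gave fed dosing q.d. for 10 days, plus a separate b.i.d. cohort. TEAEs, serious AEs and discontinuation AEs were monitored ≥28 days after the last dose. Vital signs, physical exam, 12-lead ECG, hematology, clinical chemistry and urinalysis were also recorded. Data summarized descriptively.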

MRP2 = conditions: cited from earlier work
OCT2 = conditions: cited from earlier work
CYP3A4 = assay: 6‐beta‐hydroxycortisol/cortisol ratio; type: in vivo, human; conditions: participants receiving PF‐06826647
MRP3 = conditions: cited from earlier work
OATP1B3 = conditions: cited from earlier work
[2] = MAD Japanese cohort 400 mg q.d. (n = 5)
[3] = b.i.d. cohort 200 mg b.i.d. (n = 7)

For `Cn1cc(-c2cn3nccc3c(-c3cnn([C@]4(CC#N)C[C@@H](C#N)C4)c3)n2)cn1` [PF‐06826647], the “Participants with TEAEs: Renal and urinary disorders (SOC)” value ([1]; MAD 100 mg q.d. (n = 6)) was 0 n (%), the SAEs ([1]; MAD 100 mg q.d. (n = 6)) was 0 n and the “Severe AEs” value ([1]; MAD 100 mg q.d. (n = 6)) was 0 n. The AEs ([1]; MAD 400 mg q.d. (n = 6)) was 1 n, the “AEs leading to permanent discontinuation of study drug” value (“AEs leading … of study drug” below) ([1]; MAD 400 mg q.d. (n = 6)) was 0 n and the “AEs leading to study drug dose reduction or interruption” value ([1]; MAD 400 mg q.d. (n = 6)) was 0 n. The “Participants with AE” value ([1]; MAD 400 mg q.d. (n = 6)) was 1 (16.7) n (%), the “Participants with TEAEs: Alanine aminotransferase increased” value ([1]; MAD 400 mg q.d. (n = 6)) was 0 n (%) and the “Participants with TEAEs: Blood creatinine increased” value ([1]; MAD 400 mg q.d. (n = 6)) was 1 (16.7) n (%). The “Participants with TEAEs: Constipation” value ([1]; MAD 400 mg q.d. (n = 6)) was 0 n (%), the “Participants with TEAEs: Dysuria” value ([1]; MAD 400 mg q.d. (n = 6)) was 0 n (%) and the “Participants with TEAEs: Gastrointestinal disorders (SOC)” value ([1]; MAD 400 mg q.d. (n = 6)) was 0 n (%). For the same molecule, the “Participants with TEAEs: Headache” value ([1]; MAD 400 mg q.d. (n = 6)) was 0 n (%), the “Participants with TEAEs: Investigations (SOC)” value ([1]; MAD 400 mg q.d. (n = 6)) was 1 (16.7) n (%) and the “Participants with TEAEs: Nausea” value ([1]; MAD 400 mg q.d. (n = 6)) was 0 n (%). The “Participants with TEAEs: Nervous system disorders (SOC)” value ([1]; MAD 400 mg q.d. (n = 6)) was 0 n (%), the “Participants with TEAEs: Renal and urinary disorders (SOC)” value ([1]; MAD 400 mg q.d. (n = 6)) was 0 n (%) and the SAEs ([1]; MAD 400 mg q.d. (n = 6)) was 0 n. The “Severe AEs” value ([1]; MAD 400 mg q.d. (n = 6)) was 0 n, the AEs ([1]; MAD 1,200 mg q.d. (n = 5)) was 1 n and the “AEs leading … of study drug” value ([1]; MAD 1,200 mg q.d. (n = 5)) was 0 n. For the same molecule, the “AEs leading to study drug dose reduction or interruption” value ([1]; MAD 1,200 mg q.d. (n = 5)) was 0 n, the “Participants with AE” value ([1]; MAD 1,200 mg q.d. (n = 5)) was 1 (20.0) n (%) and the “Participants with TEAEs: Alanine aminotransferase increased” value ([1]; MAD 1,200 mg q.d. (n = 5)) was 0 n (%). For the same molecule, the “Participants with TEAEs: Blood creatinine increased” value ([1]; MAD 1,200 mg q.d. (n = 5)) was 1 (20.0) n (%), the “Participants with TEAEs: Constipation” value ([1]; MAD 1,200 mg q.d. (n = 5)) was 0 n (%) and the “Participants with TEAEs: Dysuria” value ([1]; MAD 1,200 mg q.d. (n = 5)) was 0 n (%). The “Participants with TEAEs: Headache” value ([1]; MAD 1,200 mg q.d. (n = 5)) was 0 n (%), the “Participants with TEAEs: Investigations (SOC)” value ([1]; MAD 1,200 mg q.d. (n = 5)) was 1 (20.0) n (%) and the “Participants with TEAEs: Nausea” value ([1]; MAD 1,200 mg q.d. (n = 5)) was 0 n (%). For the same molecule, the “Participants with TEAEs: Nervous system disorders (SOC)” value ([1]; MAD 1,200 mg q.d. (n = 5)) was 0 n (%), the “Participants with TEAEs: Renal and urinary disorders (SOC)” value ([1]; MAD 1,200 mg q.d. (n = 5)) was 0 n (%) and the SAEs ([1]; MAD 1,200 mg q.d. (n = 5)) was 0 n. The “Severe AEs” value ([1]; MAD 1,200 mg q.d. (n = 5)) was 0 n, the AEs [1, 2] was 2 n and the “AEs leading … of study drug” value [1, 2] was 0 n. For the same molecule, the “AEs leading to study drug dose reduction or interruption” value [1, 2] was 0 n, the “Participants with AE” value [1, 2] was 1 (20.0) n (%) and the “Participants with TEAEs: Alanine aminotransferase increased” value [1, 2] was 1 (20.0) n (%). For the same molecule, the “Participants with TEAEs: Blood creatinine increased” value [1, 2] was 0 n (%), the “Participants with TEAEs: Constipation” value [1, 2] was 0 n (%) and the “Participants with TEAEs: Dysuria” value [1, 2] was 0 n (%). For the same molecule, the “Participants with TEAEs: Gastrointestinal disorders (SOC)” value [1, 2] was 0 n (%), the “Participants with TEAEs: Headache” value [1, 2] was 1 (20.0) n (%) and the “Participants with TEAEs: Investigations (SOC)” value [1, 2] was 1 (20.0) n (%). For the same molecule, the “Participants with TEAEs: Nausea” value [1, 2] was 0 n (%), the “Participants with TEAEs: Nervous system disorders (SOC)” value [1, 2] was 1 (20.0) n (%) and the “Participants with TEAEs: Renal and urinary disorders (SOC)” value [1, 2] was 0 n (%). For the same molecule, the SAEs [1, 2] was 0 n, the “Severe AEs” value [1, 2] was 0 n and the AEs [1, 3] was 3 n. For the same molecule, the “AEs leading … of study drug” value [1, 3] was 0 n, the “AEs leading to study drug dose reduction or interruption” value [1, 3] was 0 n and the “Participants with AE” value [1, 3] was 3 (42.9) n (%). For the same molecule, the “Participants with TEAEs: Alanine aminotransferase increased” value [1, 3] was 0 n (%), the “Participants with TEAEs: Blood creatinine increased” value [1, 3] was 3 (42.9) n (%) and the “Participants with TEAEs: Constipation” value [1, 3] was 0 n (%). For the same molecule, the “Participants with TEAEs: Dysuria” value [1, 3] was 0 n (%), the “Participants with TEAEs: Gastrointestinal disorders (SOC)” value [1, 3] was 0 n (%) and the “Participants with TEAEs: Headache” value [1, 3] was 0 n (%). The “Participants with TEAEs: Investigations (SOC)” value [1, 3] was 3 (42.9) n (%), the “Participants with TEAEs: Nausea” value [1, 3] was 0 n (%) and the “Participants with TEAEs: Nervous system disorders (SOC)” value [1, 3] was 0 n (%). The “Participants with TEAEs: Renal and urinary disorders (SOC)” value [1, 3] was 0 n (%), the SAEs [1, 3] was 0 n and the “Severe AEs” value [1, 3] was 0 n. The “inhibition of transporter protein MRP2” value (MRP2) was “minimal inhibition”, the “inhibition of transporter protein OCT2” value (OCT2) was “minimal inhibition” and the “6‐beta‐hydroxycortisol/cortisol ratio” value (CYP3A4) was “no clinically meaningful alteration”. The “inhibition of transporter protein MRP3” value (MRP3) was “minimal inhibition” and the “inhibition of transporter protein OATP1B3” value (OATP1B3) was “minimal inhibition”.
